From ChEMBL document CHEMBL4229344 (Eur J Med Chem, 2018)
Activity calls are given as the source filed them. The calls are words filed in the database; no cut-off is given here.

Tests used:
[1] = molecular target: CDK4/Cyclin D3 (Homo sapiens) (UniProt P11802+P30281); experiment: Binding affinity to wild-type human full length CDK4/cyclinD3 (M1 to E303 residues) expressed in mammalian expression system assessed as residual binding level at 1 uM by Kinomescan method relative to control
Method in brief: (§1)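 Single-concentration (1 μM) competition-binding screen run by KINOMEscan against a panel of 468 purified kinases and mutants. The read-out is the relative binding activity of the test compound to each kinase.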

[2] = test system: EOL1; experiment: Antitumor activity against human EOL-1 cells xenografted in nu/nu mouse assessed as tumor growth inhibition at 25 mg/kg/day, ip; type: functional; conditions: read-out: TGI
Method in brief: (§2)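 Female nu/nu mice (6 weeks) given subcutaneous right-flank injection of 5 million EOL-1 cells in PBS/Matrigel 1:1. At 200–400 mm3 tumors, randomized to groups of 6 and dosed daily i.p. for 14 days at 25, 50 or 100 mg/kg/d in 0.5% methylcellulose/0.4% Tween80. Tumor volume = W²×L/2, measured daily.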

[3] = MRT (0 to t) in Sprague-Dawley rat at 10 mg/kg, po; type: ADME, organism-based; conditions: in vivo
[4] = molecular target: Cyclin-dependent kinase-like 2 (Homo sapiens) (UniProt Q92772); experiment: Binding affinity to wild-type human partial length CDKL2 (M1 to D327 residues) expressed in bacterial expression system assessed as residual binding level at 1 uM by Kinomescan method relative to control
Sequence of Cyclin-dependent kinase-like 2 (Homo sapiens) (Q92772 whole entry, the tested form may be a part): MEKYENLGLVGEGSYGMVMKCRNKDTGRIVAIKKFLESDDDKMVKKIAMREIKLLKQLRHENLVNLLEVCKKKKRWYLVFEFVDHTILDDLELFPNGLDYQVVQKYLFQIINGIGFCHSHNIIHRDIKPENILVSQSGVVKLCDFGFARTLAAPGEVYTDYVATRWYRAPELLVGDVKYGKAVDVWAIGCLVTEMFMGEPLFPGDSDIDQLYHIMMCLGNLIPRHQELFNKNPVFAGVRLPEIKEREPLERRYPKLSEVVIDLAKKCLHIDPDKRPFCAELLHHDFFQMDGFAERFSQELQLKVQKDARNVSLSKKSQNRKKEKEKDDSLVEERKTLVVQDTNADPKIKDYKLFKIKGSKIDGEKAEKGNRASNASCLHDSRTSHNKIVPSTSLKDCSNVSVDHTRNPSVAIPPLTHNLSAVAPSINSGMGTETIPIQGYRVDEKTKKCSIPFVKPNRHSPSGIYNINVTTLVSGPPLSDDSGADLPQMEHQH

[5] = molecular target: Activin receptor type-2A (Homo sapiens) (UniProt P27037); experiment: Binding affinity to wild-type human ACVR2A (V171 to T499 residues) expressed in bacterial expression system assessed as residual binding level at 1 uM by Kinomescan method relative to control; method in brief: as §1
Sequence of Activin receptor type-2A (Homo sapiens) (P27037 whole entry, the tested form may be a part): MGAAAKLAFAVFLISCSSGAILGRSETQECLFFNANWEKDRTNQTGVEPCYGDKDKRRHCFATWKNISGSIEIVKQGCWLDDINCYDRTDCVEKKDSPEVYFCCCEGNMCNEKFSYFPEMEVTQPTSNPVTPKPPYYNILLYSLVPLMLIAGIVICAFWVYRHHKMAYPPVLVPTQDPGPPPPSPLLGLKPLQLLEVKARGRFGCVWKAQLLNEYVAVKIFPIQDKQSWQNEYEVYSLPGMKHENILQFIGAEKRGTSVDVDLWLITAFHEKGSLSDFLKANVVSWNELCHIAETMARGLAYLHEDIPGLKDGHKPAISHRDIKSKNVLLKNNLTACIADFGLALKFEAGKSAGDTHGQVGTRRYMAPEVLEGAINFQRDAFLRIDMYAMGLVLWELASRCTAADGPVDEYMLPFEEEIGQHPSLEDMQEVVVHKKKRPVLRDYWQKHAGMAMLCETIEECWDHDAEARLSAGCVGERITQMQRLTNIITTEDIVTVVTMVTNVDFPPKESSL

[6] = molecular target: SNF-related serine/threonine-protein kinase (Homo sapiens) (UniProt Q9NRH2); experiment: Binding affinity to wild-type human partial length SNRK (M1 to E339 residues) expressed in mammalian expression system assessed as residual binding level at 1 uM by Kinomescan method relative to control
Sequence of SNF-related serine/threonine-protein kinase (Homo sapiens) (Q9NRH2 whole entry, the tested form may be a part): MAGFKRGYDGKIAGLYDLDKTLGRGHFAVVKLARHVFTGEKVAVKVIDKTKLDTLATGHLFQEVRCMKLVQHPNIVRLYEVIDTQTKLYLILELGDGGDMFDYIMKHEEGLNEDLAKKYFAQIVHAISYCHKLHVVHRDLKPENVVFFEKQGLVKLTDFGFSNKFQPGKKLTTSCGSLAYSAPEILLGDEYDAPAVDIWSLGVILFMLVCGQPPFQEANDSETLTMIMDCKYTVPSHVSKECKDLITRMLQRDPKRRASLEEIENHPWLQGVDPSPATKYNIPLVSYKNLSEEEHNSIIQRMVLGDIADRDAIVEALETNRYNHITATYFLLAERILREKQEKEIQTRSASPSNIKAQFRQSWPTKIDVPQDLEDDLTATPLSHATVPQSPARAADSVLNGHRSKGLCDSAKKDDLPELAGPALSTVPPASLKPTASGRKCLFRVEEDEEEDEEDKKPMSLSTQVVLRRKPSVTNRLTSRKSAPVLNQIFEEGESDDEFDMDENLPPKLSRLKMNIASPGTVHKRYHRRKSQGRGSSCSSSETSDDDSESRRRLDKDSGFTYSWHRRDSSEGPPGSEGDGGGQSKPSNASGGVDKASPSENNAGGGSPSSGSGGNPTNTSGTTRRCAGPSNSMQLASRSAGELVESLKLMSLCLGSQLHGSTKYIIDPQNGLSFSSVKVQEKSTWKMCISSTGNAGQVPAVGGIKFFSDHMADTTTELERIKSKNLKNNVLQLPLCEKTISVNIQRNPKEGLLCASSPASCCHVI

[7] = molecular target: Rho-associated protein kinase 1 (Homo sapiens) (UniProt Q13464); experiment: Binding affinity to wild-type human partial length ROCK1 (M1 to R415 residues) expressed in mammalian expression system assessed as residual binding level at 1 uM by Kinomescan method relative to control
Sequence of Rho-associated protein kinase 1 (Homo sapiens) (Q13464 2-1354 limits assumed): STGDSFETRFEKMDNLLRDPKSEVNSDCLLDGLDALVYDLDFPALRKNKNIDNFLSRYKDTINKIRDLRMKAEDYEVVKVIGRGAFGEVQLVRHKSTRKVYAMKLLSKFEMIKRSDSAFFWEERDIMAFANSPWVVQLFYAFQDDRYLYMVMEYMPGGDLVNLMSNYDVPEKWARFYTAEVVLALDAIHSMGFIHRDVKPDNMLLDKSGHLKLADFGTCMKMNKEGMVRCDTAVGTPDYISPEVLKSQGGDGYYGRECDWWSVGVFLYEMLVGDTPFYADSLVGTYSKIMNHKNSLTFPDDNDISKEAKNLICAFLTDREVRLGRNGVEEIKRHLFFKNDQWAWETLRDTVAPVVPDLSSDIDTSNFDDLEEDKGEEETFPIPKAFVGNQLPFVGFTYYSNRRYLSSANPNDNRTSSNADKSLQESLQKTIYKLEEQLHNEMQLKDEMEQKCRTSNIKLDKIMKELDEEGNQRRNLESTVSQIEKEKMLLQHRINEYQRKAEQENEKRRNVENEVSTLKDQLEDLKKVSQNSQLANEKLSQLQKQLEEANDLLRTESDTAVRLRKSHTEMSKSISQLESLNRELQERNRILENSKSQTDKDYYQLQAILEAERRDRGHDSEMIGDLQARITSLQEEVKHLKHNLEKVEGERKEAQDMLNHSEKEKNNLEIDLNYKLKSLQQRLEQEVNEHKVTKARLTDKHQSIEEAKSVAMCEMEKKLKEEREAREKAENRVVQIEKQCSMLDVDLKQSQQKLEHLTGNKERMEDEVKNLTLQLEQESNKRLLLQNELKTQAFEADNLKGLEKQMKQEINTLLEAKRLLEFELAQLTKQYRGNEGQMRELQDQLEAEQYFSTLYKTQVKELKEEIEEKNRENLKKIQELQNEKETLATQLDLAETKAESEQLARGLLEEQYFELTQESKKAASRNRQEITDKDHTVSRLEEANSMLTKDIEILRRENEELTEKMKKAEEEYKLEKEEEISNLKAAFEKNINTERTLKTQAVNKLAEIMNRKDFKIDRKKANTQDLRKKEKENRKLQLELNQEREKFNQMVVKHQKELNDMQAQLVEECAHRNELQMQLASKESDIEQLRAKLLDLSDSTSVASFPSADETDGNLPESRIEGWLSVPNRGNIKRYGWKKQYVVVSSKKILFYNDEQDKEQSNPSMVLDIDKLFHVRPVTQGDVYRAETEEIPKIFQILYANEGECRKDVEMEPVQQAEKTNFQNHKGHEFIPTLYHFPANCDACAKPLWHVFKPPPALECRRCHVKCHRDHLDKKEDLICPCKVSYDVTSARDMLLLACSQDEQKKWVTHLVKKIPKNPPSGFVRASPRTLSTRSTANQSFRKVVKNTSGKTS

[8] = test system: Tyrosine-protein kinase ABL1 (Homo sapiens), P00519 [Q252H]; experiment: Binding affinity to human non-phosphorylated ABL1 Q252H mutant (S229 to K512 residues) expressed in mammalian expression system assessed as residual binding level at 1 uM by Kinomescan method relative to control
Method in brief: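 Kinome-wide single-concentration binding screen (KINOMEscan) at 1 μM against a panel of 468 purified kinases and mutants. Read-out is relative binding of each kinase compared with control. Selectivity across the panel was summarised as an S(10) score.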

[9] = molecular target: Cyclin-dependent kinase 13 (Homo sapiens) (UniProt Q14004); experiment: Binding affinity to wild-type human partial length CDC2L5 (H675 to S1054 residues) expressed in mammalian expression system assessed as residual binding level at 1 uM by Kinomescan method relative to control
[10] = molecular target: Serine/threonine-protein kinase PknB (Mycobacterium tuberculosis) (UniProt P9WI81); experiment: Binding affinity to wild-type Mycobacterium tuberculosis H37Rv ATCC 25618 partial length PKNB (M1 to G279 residues) expressed in mammalian expression system assessed as residual binding level at 1 uM by Kinomescan method relative to control; method in brief: as §1
Sequence of Serine/threonine-protein kinase PknB (Mycobacterium tuberculosis) (P9WI81 whole entry, the tested form may be a part): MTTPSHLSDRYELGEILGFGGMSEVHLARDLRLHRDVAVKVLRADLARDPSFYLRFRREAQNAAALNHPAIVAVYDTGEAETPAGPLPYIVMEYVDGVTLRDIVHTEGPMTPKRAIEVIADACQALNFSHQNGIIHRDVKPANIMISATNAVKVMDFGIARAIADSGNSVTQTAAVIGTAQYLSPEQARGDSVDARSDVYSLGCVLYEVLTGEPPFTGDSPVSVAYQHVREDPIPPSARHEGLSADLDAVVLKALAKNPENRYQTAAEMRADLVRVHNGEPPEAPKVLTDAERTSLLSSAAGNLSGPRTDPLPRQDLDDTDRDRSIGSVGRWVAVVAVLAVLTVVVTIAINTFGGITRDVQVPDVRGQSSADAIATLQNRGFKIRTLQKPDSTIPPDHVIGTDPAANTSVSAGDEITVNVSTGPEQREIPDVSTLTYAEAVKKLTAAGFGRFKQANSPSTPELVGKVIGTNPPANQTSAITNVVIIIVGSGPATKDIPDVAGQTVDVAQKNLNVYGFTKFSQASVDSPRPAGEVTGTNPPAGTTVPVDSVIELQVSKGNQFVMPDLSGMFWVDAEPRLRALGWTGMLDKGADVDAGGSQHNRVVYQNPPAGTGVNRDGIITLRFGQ

[11] = molecular target: Mitogen-activated protein kinase kinase kinase 9 (Homo sapiens) (UniProt P80192); experiment: Binding affinity to wild-type human partial length MLK1 (V88 to W426 residues) expressed in bacterial expression system assessed as residual binding level at 1 uM by Kinomescan method relative to control
[12] = molecular target: G protein-coupled receptor kinase 3 (Homo sapiens) (UniProt P35626); experiment: Binding affinity to wild-type human full length GRK3 (M1 to L688 residues) expressed in mammalian expression system assessed as residual binding level at 1 uM by Kinomescan method relative to control; method in brief: as §1
[13] = test system: EOL1; experiment: Antitumor activity against human EOL-1 cells xenografted in nu/nu mouse assessed as tumor growth inhibition at 50 mg/kg/day, ip; type: functional; conditions: read-out: TGI; method in brief: as §2
[14] = molecular target: Cyclin-dependent kinase 4/cyclin D1 (Homo sapiens) (UniProt P11802+P24385); experiment: Binding affinity to wild-type human full length CDK4/cyclinD1 (M1 to E303 residues) expressed in mammalian expression system assessed as residual binding level at 1 uM by Kinomescan method relative to control; method in brief: as §1
[15] = test system: NCI-H1703; experiment: Induction of apoptosis in human NCI-H1703 cells assessed as cleaved caspase3 expression level after 72 hrs in presence of PDGF-AA by Western blot analysis; type: functional, cell-based
Method in brief: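 Cells exposed to compound or DMSO for the stated periods, then lysed and immunoblotted for PARP and caspase-3 cleavage, with β-actin as loading control. NCI-H1703 stimulation used PDGF AA at 100 ng/mL.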

[16] = molecular target: Receptor tyrosine-protein kinase erbB-2 (Homo sapiens) (UniProt P04626); experiment: Binding affinity to wild-type human partial length ERBB2 (K646 to V1225 residues) expressed in mammalian expression system assessed as residual binding level at 1 uM by Kinomescan method relative to control
[17] = molecular target: Tyrosine-protein kinase CSK (Homo sapiens) (UniProt P41240); experiment: Binding affinity to wild-type human full length CSK (M1 to L450 residues) expressed in bacterial expression system assessed as residual binding level at 1 uM by Kinomescan method relative to control
Sequence of Tyrosine-protein kinase CSK (Homo sapiens) (P41240 2-450 limits assumed): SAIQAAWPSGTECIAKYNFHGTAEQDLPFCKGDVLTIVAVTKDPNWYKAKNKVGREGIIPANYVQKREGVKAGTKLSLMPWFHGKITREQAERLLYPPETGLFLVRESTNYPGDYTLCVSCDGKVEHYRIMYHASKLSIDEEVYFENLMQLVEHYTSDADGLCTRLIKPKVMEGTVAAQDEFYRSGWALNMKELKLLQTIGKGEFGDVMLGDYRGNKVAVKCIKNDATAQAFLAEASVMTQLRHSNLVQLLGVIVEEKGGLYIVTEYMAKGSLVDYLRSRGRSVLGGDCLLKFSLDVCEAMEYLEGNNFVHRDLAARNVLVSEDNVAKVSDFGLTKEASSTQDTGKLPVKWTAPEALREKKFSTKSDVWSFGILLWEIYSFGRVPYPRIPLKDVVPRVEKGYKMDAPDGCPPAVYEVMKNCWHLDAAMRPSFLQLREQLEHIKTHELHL
Method in brief: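 KINOMEscan competition binding against 468 purified kinases/mutants, test compound at 1 µM; residual binding relative to control.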

[18] = molecular target: Serine/threonine-protein kinase SIK1 (Homo sapiens) (UniProt P57059); experiment: Binding affinity to wild-type human partial length SIK (M1 to Y304 residues) expressed in bacterial expression system assessed as residual binding level at 1 uM by Kinomescan method relative to control
Sequence of Serine/threonine-protein kinase SIK1 (Homo sapiens) (P57059 whole entry, the tested form may be a part): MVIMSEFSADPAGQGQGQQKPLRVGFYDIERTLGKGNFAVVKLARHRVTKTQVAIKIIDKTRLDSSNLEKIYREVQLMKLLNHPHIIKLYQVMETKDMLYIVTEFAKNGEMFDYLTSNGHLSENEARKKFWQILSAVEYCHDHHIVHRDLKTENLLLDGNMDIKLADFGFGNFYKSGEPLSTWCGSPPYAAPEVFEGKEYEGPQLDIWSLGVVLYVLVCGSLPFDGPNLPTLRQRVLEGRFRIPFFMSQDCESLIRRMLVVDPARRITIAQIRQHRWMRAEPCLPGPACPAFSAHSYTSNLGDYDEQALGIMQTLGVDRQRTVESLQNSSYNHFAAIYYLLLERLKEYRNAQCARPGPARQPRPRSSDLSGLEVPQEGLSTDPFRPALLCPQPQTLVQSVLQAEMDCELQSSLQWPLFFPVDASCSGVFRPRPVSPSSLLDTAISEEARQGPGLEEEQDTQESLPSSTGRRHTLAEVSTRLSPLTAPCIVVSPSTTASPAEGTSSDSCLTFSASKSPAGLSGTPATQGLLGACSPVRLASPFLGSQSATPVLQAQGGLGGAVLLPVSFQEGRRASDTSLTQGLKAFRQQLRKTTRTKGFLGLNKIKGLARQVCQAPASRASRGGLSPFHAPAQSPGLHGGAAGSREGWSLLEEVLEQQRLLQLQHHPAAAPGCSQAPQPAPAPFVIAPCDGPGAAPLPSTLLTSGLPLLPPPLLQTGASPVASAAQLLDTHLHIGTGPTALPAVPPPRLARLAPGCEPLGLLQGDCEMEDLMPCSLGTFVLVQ

[19] = molecular target: Tyrosine-protein kinase ABL1 (Homo sapiens, UniProt P00519); experiment: Inhibition of ABL1 (unknown origin) using poly(4:1 Glu,Tyr) peptide as substrate preincubated for 1 hr followed by addition of ATP and measured after 30 mins by ADP-Glo bioluminescence assay
[20] = molecular target: Calcium/calmodulin-dependent protein kinase kinase 2 (Homo sapiens) (UniProt Q96RR4); experiment: Binding affinity to wild-type human partial length CAMKK2 (D65 to V471 residues) expressed in bacterial expression system assessed as residual binding level at 1 uM by Kinomescan method relative to control
Method in brief: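 Kinome-wide competition binding screen against a panel of 468 purified kinases/mutants, with the test compound at a single concentration of 1 μM. Read-out is the relative binding activity of each kinase in the presence of compound.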

[21] = molecular target: Serine/threonine-protein kinase 24 (Homo sapiens) (UniProt Q9Y6E0); experiment: Binding affinity to wild-type human partial length MST3 (A30 to S311 residues) expressed in bacterial expression system assessed as residual binding level at 1 uM by Kinomescan method relative to control

Compound: Cc1ccc(NC(=O)c2ccc(CN(CCN(C)C)C(=O)c3cccnc3)cc2)cc1Nc1nccc(-c2cccnc2)n1
- Activity [1]: 100%
- inhibition in vivo at 25 mg/kg/day [2]: 71.5%
- MRT last [3]: 3.33 h
- Activity [4]: 95%
- Activity [5]: 96%
- Activity [6]: 100%
- Activity [7]: 100%
- Activity [8]: 23%
- Activity [9]: 100%
- Activity [10]: 99%
- Activity [11]: 88%
- Activity [12]: 98%
- inhibition in vivo at 50 mg/kg/day [13]: 95.4%
- Activity [14]: 100%
- Activity [15]: Active
- Activity [16]: 85%
- Activity [17]: 92%
- Activity [18]: 100%
- IC50 [19]: > 10 µM
- Activity [20]: 91%
- Activity [21]: 100%
